According to ChEMBL document CHEMBL1149253, “Effects of indole fatty alcohols on the differentiation of neural stem cell derived neurospheres” (J Med Chem, 2004):
Activity calls are given as the source filed them. The calls are words filed in the database; no cut-off is given here.

Legend:
[1] = Differentiation activity of neural stem cell derived neurosphere into neurons at 10 nM after 3 days relative to control; format: functional, Homo sapiens
Method in brief: (§1)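 Dissociated neurospheres proliferated for 3 days, then 50–100 spheres were plated on polyornithine coverslips to differentiate, with EGF reduced to 2 ng/mL. Compound (ethanol stock, 0.1% ethanol final; ethanol-only control) was added at plating, or daily at 10 nM in proliferation, differentiation or both phases. Spheres were fixed in 4% PFA and immunostained for MAP2/TUJ1 (neurons) and GFAP (astrocytes). Confocal counts were expressed as % of TO-PRO-3-stained cells; >10 spheres per condition, 3–4 independent experiments.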

[2] = Hydroxyl radical scavenging activity after 2 hrs by ABTS competition assay; format: functional
Method in brief: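 In the ABTS competition assay, hydroxyl radicals oxidize ABTS to ABTS•+, read by absorbance at 405 nm. IC50 is the concentration giving 50% decrease in ABTS•+ formed. Values are means of triplicate determinations.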

[3] = Effect on neural stem cell derived neurospheres during proliferation phase assessed as increase in number of MAP2 positive cells at 10 nM after 3 days; format: functional, Homo sapiens; method in brief: as §1
[4] = Decrease in Notch2 mRNA expression in neural stem cell derived neurospheres during differentiation phase at 10 nM by semi-quantitative RT-PCR; format: functional; set-up: scale not given: the % may be the effect or the level left; details: Homo sapiens
Method in brief: (§2)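 Neurospheres were treated with or without compound at 10 nM during the differentiation phase. Total RNA was then isolated. cDNA was made from 3 μg RNA with M-MLV reverse transcriptase and random hexamers at 37 °C for 1 h. One-tenth of the cDNA was amplified by Taq PCR with gene-specific Notch primers, using GAPDH as internal control (94/55/72 °C, 30 s each). Products were resolved on a 1% agarose gel with ethidium bromide.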

[5] = Decrease in Notch1 mRNA expression in neural stem cell derived neurospheres during differentiation phase at 10 nM by semi-quantitative RT-PCR; format: functional; set-up: scale not given: the % may be the effect or the level left; details: Homo sapiens; method in brief: as §2
[6] = Effect on neural stem cell derived neurospheres during proliferation and differentiation phase assessed as increase in number of MAP2 positive cells at 10 nM; format: functional, Homo sapiens; method in brief: as §1
[7] = Decrease in Notch3 mRNA expression in neural stem cell derived neurospheres during differentiation phase at 10 nM by semi-quantitative RT-PCR; format: functional; set-up: scale not given: the % may be the effect or the level left; details: Homo sapiens; method in brief: as §2
[8] = Decrease in Notch4 mRNA expression in neural stem cell derived neurospheres during differentiation phase at 10 nM by semi-quantitative RT-PCR; format: functional; set-up: scale not given: the % may be the effect or the level left; details: Homo sapiens; method in brief: as §2
[9] = Effect on neural stem cell derived neurospheres during differentiation phase assessed as increase in number of MAP2 positive cells at 10 nM after 3 days; format: functional, Homo sapiens; method in brief: as §1
Homo sapiens [10] = species: Homo sapiens; experiment: Effect on neural stem cell derived neurospheres assessed as differentiation into astrocytes at 10 nM after 3 days; format: functional; method in brief: as §1
Homo sapiens [11] = species: Homo sapiens; experiment: Mitotic effect on neuronal precursors in neural stem cell derived neurospheres assessed by BrdU incorporation; format: functional

IC50 [2] [µM] | Structure (SMILES) | Activity [1] [%] | also measured
– | COc1ccc2[nH]cc(CCCCCCCCCCO)c2c1 | 109 | –
– | CC1=C(CCCCCCCCCCCCCCCO)C(C)(C)CCC1=O | – | Activity [2]: inactive
34 | COc1cc2[nH]cc(CCCCCCCCCCCCCCCCO)c2cc1OC | 113 | –
– | OCCCCCCCCCCCCCCc1c[nH]c2ccccc12 | 118 | –
– | COc1ccc2c(CCCCCCCCCCCCCCCCCCO)c[nH]c2c1 | 156 | –
600 | Cc1c(C)c2c(c(C)c1O)CCC(C)(C(=O)O)O2 (centres undefined) [TROLOX] | – | –
– | COc1ccc2[nH]cc(CCCCCCCCCCCCCCCCCCO)c2c1 | 169 | Activity [3]: <=90%; Activity [4]: > 70%; Activity [5]: > 70%; Activity [6]: <=90%; Activity [7]: > 70%; Activity [8]: 19%; Activity [9]: <=90%; Activity (Homo sapiens [10]): inactive; Activity (Homo sapiens [11]): inactive
– | COc1ccc2[nH]cc(CCCCCCCCCCCCO)c2c1 | 108 | –
26 | COc1cccc2c(CCCCCCCCCCCCCCCCO)c[nH]c12 | – | –
– | COc1ccc2c(CCCCCCCCCCO)c[nH]c2c1 | 110 | –
17 | COc1ccc2[nH]cc(CCCCCCCCCCCCCCCCO)c2c1OC | 118 | –
– | COc1ccc2[nH]cc(CCCCCCCCCCCCCCO)c2c1 | 143 | –
– | COc1ccc2c(CCCCCCCCCCCCO)c[nH]c2c1 | 67 | –
34 | COc1ccc2c(CCCCCCCCCCCCCCCCO)c[nH]c2c1 | 135 | –
– | COc1ccc2[nH]cc(CCCCCCCCCCCCCCCCCCO)c2c1OC | 106 | –
– | COc1cccc2[nH]cc(CCCCCCCCCCCCCCO)c12 | 118 | –
– | COc1cccc2[nH]cc(CCCCCCCCCCCCO)c12 | 98 | –
211 | COc1ccc2[nH]cc(CCNC(C)=O)c2c1 [MELATONIN] | 119 | –
34 | COc1ccc2[nH]cc(CCCCCCCCCCCCCCCCO)c2c1 | 168 | –
23 | COc1cccc2[nH]cc(CCCCCCCCCCCCCCCCO)c12 | 133 | –
– | OCCCCCCCCCCCCc1c[nH]c2ccccc12 | 124 | –
– | OCCCCCCCCCCCCCCCCCCc1c[nH]c2ccccc12 | 113 | –
– | COc1cccc2[nH]cc(CCCCCCCCCCCCCCCCCCO)c12 | 110 | –
– | COc1cccc2[nH]cc(CCCCCCCCCCO)c12 | 95 | –
– | COc1cc2[nH]cc(CCCCCCCCCCCCCCCCCCO)c2cc1OC | 116 | –
– | COc1ccc2c(CCCCCCCCCCCCCCO)c[nH]c2c1 | 82 | –
207 | CCCCCCCCCCCCCCCc1c[nH]c2ccc(OC)cc12 | – | –
– | OCCCCCCCCCCc1c[nH]c2ccccc12 | 115 | –
– | OCCCCCCCCCCCCCCCCc1c[nH]c2ccccc12 | 144 | –
